Experimental data published in ChEMBL document CHEMBL2034908, “Isoxazolo(aza)naphthoquinones: a new class of cytotoxic Hsp90 inhibitors” (Eur J Med Chem, 2012).
Activity calls are given as the source filed them. No cut-off for these calls is given here.

Legend:
[1] = system: NCI-H460; experiment: Cytotoxicity against human NCI-H460 cells after 72 hrs; assay type: functional, cell-based; conditions: NCI-H460, 72 h
Outline: (§1)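 Compounds were dissolved fresh in DMSO and diluted in culture medium. Cells were exposed for 72 h at 37 °C in medium with 10% heat-inactivated FBS under 5% CO2. IC50 reported ± SD. STO cells were grown in 50/50 DMEM-Ham's F12 with 10% FBS and 2 mM L-Gln.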

[2] = Binding affinity to Hsp90 after 4 hrs by GM-FITC based fluorescence polarization assay
Outline: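 Commercial Hsp90 at 30 nM was mixed with GM-FITC tracer at 5 nM and serially diluted compound. Buffer: 20 mM HEPES(K) pH 7.3, 50 mM KCl, 5 mM MgCl2, 20 mM Na2MoO4, 0.01% NP40, with fresh 0.1 mg/ml bovine gamma globulin and 2 mM DTT. Shaken 4 h at 4 °C, then FP read in mP. IC50 is the concentration displacing 50% of tracer, from triplicate wells by nonlinear least-squares fit.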

[3] = system: A-431; experiment: Cytotoxicity against human A431 cells after 72 hrs; assay type: functional, cell-based; conditions: A-431, 72 h
[4] = Cytotoxicity against human STO cells after 72 hrs; assay type: functional, cell-based; outline: as §1
[5] = system: A-431; experiment: Antitumor activity against human A431 cells xenografted in athymic nude Swiss mouse assessed as tumor growth inhibition at 10 mg/kg, po qd for 4 days per week for 3 weeks; assay type: functional; conditions: read-out: GI
Outline: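 Female athymic Swiss nude mice, 8–10 weeks old, bearing A431 squamous carcinoma xenografts. Drug dissolved in physiologic saline and given orally at 10 mg/kg, qdx4d/week for 3 weeks. Dosing started when tumours were just palpable. Tumour growth inhibition was assessed.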

[6] = molecular target: T1, Heat shock protein HSP90 (Homo sapiens) (UniProt P07900+P08238); experiment: Inhibition of Hsp90 in human A431 cells assessed as up-regulation of Hsp70 in human A431 cells after 24 hrs by Western blotting analysis; assay type: cell-based; conditions: A-431
Outline: (§2)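 Cells were treated 24 h with drug freshly made in DMSO and diluted in medium with 10% FBS. Where a single level was used, it was 22 nM. Lysates: cells rinsed twice in ice-cold PBS with 0.1 mM orthovanadate, then lysed in hot sample buffer. Protein was quantified by BCA, run on SDS-PAGE and blotted to nitrocellulose. Detection used HRP secondary antibodies and chemiluminescence, with actin as loading control.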

[7] = molecular target: T1, Heat shock protein HSP90 (Homo sapiens); experiment: Inhibition of Hsp90 in human A431 cells assessed as down-regulation of Raf expression at 22 nM after 24 hrs by Western blotting analysis; assay type: cell-based; conditions: A-431; outline: as §2
[8] = molecular target: T1, Heat shock protein HSP90 (Homo sapiens); experiment: Inhibition of Hsp90 in human STO cells assessed as down-regulation of Cdk4 expression at 22 nM after 24 hrs by Western blotting analysis; assay type: cell-based; outline: as §2
[9] = molecular target: T1, Heat shock protein HSP90 (Homo sapiens); experiment: Inhibition of Hsp90 in human A431 cells assessed as down-regulation of Cdk4 expression at 22 nM after 24 hrs by Western blotting analysis; assay type: cell-based; conditions: A-431; outline: as §2
[10] = molecular target: T1, Heat shock protein HSP90 (Homo sapiens); experiment: Inhibition of Hsp90 in human A431 cells assessed as down-regulation of EGFR expression at 22 nM after 24 hrs by Western blotting analysis; assay type: cell-based; conditions: A-431; outline: as §2
[11] = molecular target: T1, Heat shock protein HSP90 (Homo sapiens); experiment: Inhibition of Hsp90 in human A431 cells assessed as down-regulation of survivin expression at 22 nM after 24 hrs by Western blotting analysis; assay type: cell-based; conditions: A-431; outline: as §2
[12] = molecular target: T1, Heat shock protein HSP90 (Homo sapiens); experiment: Inhibition of Hsp90 in human STO cells assessed as down-regulation of survivin expression at 22 nM after 24 hrs by Western blotting analysis; assay type: cell-based; outline: as §2
[13] = molecular target: T1, Heat shock protein HSP90 (Homo sapiens); experiment: Inhibition of Hsp90 in human STO cells assessed as down-regulation of Raf expression at 22 nM after 24 hrs by Western blotting analysis; assay type: cell-based; outline: as §2
[14] = system: NCI-H460; experiment: Cytotoxicity against human NCI-H460 cells at >1 uM after 72 hrs; assay type: functional
[15] = molecular target: T1, Heat shock protein HSP90 (Homo sapiens); experiment: Inhibition of Hsp90 in human A431 cells assessed as down-regulation of Cdk4 expression after 24 hrs by Western blotting analysis; assay type: cell-based; conditions: A-431; outline: as §2
[16] = molecular target: T1, Heat shock protein HSP90 (Homo sapiens); experiment: Inhibition of Hsp90 in human A431 cells assessed as down-regulation of Akt expression after 24 hrs by Western blotting analysis; assay type: cell-based; conditions: A-431; outline: as §2
[17] = molecular target: T1, Heat shock protein HSP90 (Homo sapiens); experiment: Inhibition of Hsp90 in human A431 cells assessed as down-regulation of EGFR expression after 24 hrs by Western blotting analysis; assay type: cell-based; conditions: A-431; outline: as §2
[18] = molecular target: T1, Heat shock protein HSP90 (Homo sapiens); experiment: Inhibition of Hsp90 in human A431 cells assessed as down-regulation of survivin expression after 24 hrs by Western blotting analysis; assay type: cell-based; conditions: A-431; outline: as §2

| SMILES | IC50 [1] [nM] | IC50 [2] [nM] | IC50 [3] [nM] | IC50 [4] [nM] | pIC50 [2] | other results |
| --- | --- | --- | --- | --- | --- | --- |
| C=CCNC1=C2C[C@@H](C)C[C@H](OC)[C@H](O)[C@@H](C)/C=C(\C)[C@H](OC(N)=O)[C@@H](OC)/C=C\C=C(/C)C(=O)NC(=CC1=O)C2=O [TANESPIMYCIN] | 10 | 1100 | 69 | – | – | – |
| COc1ccccc1-c1noc2c1C(=O)c1ccccc1C2=O | 290 | 200000 | 130 | 660 | 3.7 | – |
| COc1ccc(-c2noc3c2C(=O)c2ccccc2C3=O)cc1 | 650 | 5840 | 350 | 160 | – | – |
| O=C1c2ccccc2C(=O)c2c(-c3cc[n+](Cc4ccccc4)cc3)noc21.[Br-] | 18 | 34 | 1.6 | 2.2 | 7.47 | inhibition in vivo at 10 mg/kg [5]: 50%; inhibition [6]: Dose-dependent effect; inhibition [7]: Active; inhibition [8]: Active; inhibition [9]: Active; inhibition [10]: Active; inhibition [11]: Active; inhibition [12]: Active; inhibition [13]: Active |
| O=C1c2cccc(O)c2C(=O)c2c(-c3ccc(F)cc3)noc21 | 124 | 290 | 290 | 610 | 6.54 | – |
| CC(=O)Oc1cccc2c1C(=O)c1c(-c3ccc(F)cc3)noc1C2=O | 78 | 1940 | 270 | 1050 | – | – |
| O=C1c2ccccc2C(=O)c2c(-c3cccnc3)noc21 | 62 | 540 | 43 | 40 | 6.27 | – |
| COc1cc(OC)c(-c2noc3c2C(=O)c2ccccc2C3=O)cc1Cl | 880 | > 100000 | 1400 | 135 | – | – |
| O=C1c2ccccc2C(=O)c2c(-c3ccc(O)cc3)noc21 | 510 | > 100000 | 210 | 460 | – | – |
| O=C1c2ccccc2C(=O)c2c(/C=C/c3ccccc3)noc21 | > 1000 | > 100000 | 320 | 120 | – | Activity [14]: 40% |
| COc1ccc(-c2noc3c(OC(C)=O)c4ccccc4c(OC(C)=O)c23)cc1 | > 1000 | > 100000 | 1300 | 1000 | – | Activity [14]: 39% |
| O=C1c2ccncc2C(=O)c2c(-c3ccncc3)noc21 | 85 | 120 | 8.5 | 60 | 6.92 | – |
| COc1cc(O)c(-c2noc3c2C(=O)c2ccccc2C3=O)cc1Cl | > 1000 | > 100000 | 2980 | 300 | – | – |
| O=C1c2ccncc2C(=O)c2c(-c3ccc(F)cc3)noc21 | 183 | 5600 | 4 | 4 | 5.25 | – |
| CC(=O)Oc1cccc2c1C(=O)c1c(-c3ccncc3)noc1C2=O | 150 | 84 | 60 | 150 | 7.08 | – |
| Cl.O=C1c2ccccc2C(=O)c2c(-c3ccc(OCCN4CCOCC4)cc3)noc21 | 866 | 1200 | 440 | 1130 | 5.92 | – |
| O=C1c2ccccc2C(=O)c2c(-c3ccccc3)noc21 | 120 | 7850 | 120 | 20 | 5.11 | – |
| Cl.O=C1c2ccncc2C(=O)c2c(-c3ccc(OCCN4CCOCC4)cc3)noc21 | 41 | < 5 | 20 | 54 | 8.47 | inhibition [6]: Dose-dependent effect; inhibition [15]: Dose-dependent effect; inhibition [16]: Dose-dependent effect; inhibition [17]: Dose-dependent effect; inhibition [18]: Dose-dependent effect |
